The labels stand for the following.
B1: tRNA (parent)
chain: GUUCCGUUGGCGUAAUGGUAACGCGUCUCCCUCCUAAGGAGAAGACUGCGGGUUCGAGUCCCGUACGGAACG

Fewer inactive variants are shown than the library holds.

The series covers variants of B1. Description: yeast fitness relative to wild type (ratio to wild type); higher = fitter; tRNA-Arg(CCU), competitive growth, 37 C, YPD. The method, boiled down:
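Changes in genotype frequencies gave Darwinian fitness relative to wild type. Frequencies were read by 100-nucleotide paired-end sequencing of gene amplicons before and after pooled Saccharomyces cerevisiae strains, carrying tRNA-Arg(CCU) gene variants at the native locus, were competed in YPD at 37°C for 24 hours in six replicates. A genotype was kept only with ≥ 100 starting reads, and estimates < 0.5 were set to 0.5.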
In the case of GUUCCGUUGGCAGAAUGGUAACGCGUCUCCCUCCUAAGGAGAAGACUGCGGGUUCGAGUCCCGUACGGCACG [G12A U13G A69C], the yeast fitness was 0.598.
GUUGCGUUGGCGUAACGGUAACGCGUGUCCCUCCUAAGGGGAAGACUACGGGUUCGCGUCCUGUACGGAACG [C4G U16C C27G A40G G48A A57C C62U]: the yeast fitness amounted to 0.537.
For GUUCCGUUGGCGUGAUGGUACCGCGUCUCGCUCCUAAGGAGAAGACUGCGGGUUGGAGUCCCGUAUAGAACG [A14G A21C C30G C55G C66U G67A] the value was no more than 0.5; for GUUCCGUUGGCGAAAUGGUAACGCGUCUCCCUCCUAUGGACAAGACUGCGGGUUCGAGCCCCGUACGGAACG [U13A A37U G41C U59C], no more than 0.5.
Consider GUUCCGUUGGCGUAAUGCUGACGCGUCUACCUCCUAAGGAGAAGACUGCGGGUUCGAGUCCCGUACAGAACG [G18C A20G C29A G67A], for which the yeast fitness was no more than 0.5.
The result for GUUCCGUUGGCGUAAUGGUUCCGCGUCUCCCUCCUAAGGAGAAGUCUGCGGGUUCGAGUCCCGUACGGAACG [A20U A21C A45U] reads 0.675; that for GGUCGGUUGGCGUAAUGGUACCGCGUCUCCCUCCUAAGGAGAUGACUGCAGUUUCGAGUCCCGUACGGCACG [U2G C5G A21C A43U G50A G52U A69C], no more than 0.5.
The result for GUUCCGUUGGCGUUAUCGUAACGCGUCUCCCUCCUAAGGAGAAGACUGCGGGUUCGAGUCCCGUACGGAACG [A14U G17C] reads 0.514; that for GUUCCGUUGGGGUAAUGGUAACGCGUCUCCCUCCUAAGGGGAAGACUGCGGGUUCGAGUCACGUACGGAACG [C11G A40G C61A], 0.605.
The result for GUUCAGUUGGCGUAAUGGUCACGCGUCUGCCUCCUAAGGAGAAGACUGCGGGUUCGAGUCCCGUUCGGAACG [C5A A20C C29G A65U] reads no more than 0.5; that for GUUCCGUUGGCGUAGUGGUAACGCGUCUACCUCCUAAGGAGAAGACUGCGGGUUCGAGUCACGUAGGGAACG [A15G C29A C61A C66G], 0.535.
Take GUUCCGUUGGCGUAAUGGUAACCCGUCUCCCUCCUAAGGAGCAGACAGGGGGUUCGAGUCCCGUACGGUUCG [G23C A42C U47A C49G A69U A70U]: the yeast fitness is no more than 0.5.
On to GUCCCGUUCGCGUAAUGGUAACGCGUCUCCCUCCUAAGGAGAAGACUGCGGGUUCGAGUCCCGUACGGAUCG [U3C G9C A70U], for which the yeast fitness was no more than 0.5.
For GUUCUGUUGGCGUAAUUGUAACGCGUCUCCCUCCUAAGGAGAAGACUGCGGGUUCGAGUCCCGUACGGAUCG [C5U G17U A70U] the value was no more than 0.5.
For GUUCUGUUGGCGUAAUGGUAACACGUCUCCCUCCUAAGGAGAAGAGUGGGGGUUCGAGUCCCGUACGGAACG [C5U G23A C46G C49G] the value was no more than 0.5; for GUUCCGUUGGCGUAAUGGUAACGCGUCUCCCUCCUAAGGAGAAGACUACGGGUUCGAGUCGCGUACGGACCG [G48A C61G A70C], 0.531.
For GUUCUGUCGGCGUAAUGGUAACGCGUCUCCGUGUUAAGGAGAAGACUGCGGGUUCGAGUCCCGUACGAAACG [C5U U8C C31G C33G C34U G68A], the yeast fitness is no more than 0.5.
For GUUUCGUUGGCGUAAUGGUAACGCGUCUCCCUCCUAAGGACAAGACUGCGCGUUCGACUCCCGUACGGAACG [C4U G41C G51C G58C] the value was no more than 0.5; for GUUCCGUUGGCGUAAUGGUAACGCGUCACCCUCCUAAGCAGAAGACUGCGGGUUCGAGUCCCGUACGGAACG [U28A G39C], 0.552; for GUUCCGUUGGCGUGAUGGUAAGGCGUCUGCCUCCUAAGGACAAGACUGCGGGUUCGAGUCCCGUACGGAACG [A14G C22G C29G G41C], no more than 0.5.
GUACCGUUGGCGUAAUGGUAACGCAUCUCCCUCCUAAGGAGAAGACUGCGGGUUCGAGUCCCGUACGGAACG [U3A G25A]: the yeast fitness came to 1.09.
With GUUCCGUUGGUGUAAUGGUAAUGCGUCUCCCUCCUAAGGAGAACACUGCGGGUUCGAGUCCUGUACGGAACG [C11U C22U G44C C62U], the yeast fitness is no more than 0.5.
For GUUCUGUUGGCGUAAUGGUAACGCGUCUCCCUCCUAACGAGCAGACUGCGGGUUCGAGUCCCAUACGGAACG [C5U G38C A42C G63A] the value was no more than 0.5.
For GUUACGUUGGCGUAAUGGUAAAGCGUCUUCCUCCUAAGGAGAAGACUGCGGGUUCGAGUCCCGUACGGUACG [C4A C22A C29U A69U], the yeast fitness is no more than 0.5.
For GUUCCGUUGGCGUAAUGGUAAAGCGUCUCCUUCCUAAGGAGAAGGCUGCGGGUUCGAGUCCCGUACGGAACG [C22A C31U A45G] the value was 0.667; for GUUCCGUUGGCGUAAUCGUAAGGCGACUCCCUCCUAAGGAGAGGACUGCGGGUUCGAGUCUCGUUCGGAACG [G17C C22G U26A A43G C61U A65U], no more than 0.5.
For GUUCCGUUGGCGUAAUGGUAACGCGUCUCCCUCCUAAGGAGAAGACUGCGGGUUCGAGUGUCAUACGGAACG [C60G C61U G63A] the value was no more than 0.5.
The result for GUUCGGUUGGCGUUAUGGUAACGCGUCUCCCUCCUAUGGAGAAGCCUGCGGGUUCGAGUCCCGUACGGAACG [C5G A14U A37U A45C] reads no more than 0.5; that for GUUCCGUCCGCGUAAUGGUAACGCGUCUCCCUCCUAAGGAGAAGACUGCGGGUUCGAGUCCCGUACGGAACG [U8C G9C], 0.695; that for GUUCCGUAGGCGUAAUGGUAACCCGUCUCCCUCCUAAGGAGAAGACUGCGGGUUCUAGUCCCGUUCGGAACG [U8A G23C G56U A65U], no more than 0.5.
For the variant GUUCCGUUGGCGUAAUGGUAACGCGUCUCCCGCCUAAGGAGAAGACUGCGGGUUGGAGUCCCGUACGGAACG [U32G C55G], the yeast fitness was no more than 0.5.
The result for GUUCGGUUGGCGUAAUGGUAACGUGUCUCCCUUUUAAGGAGAAAACUGCGGGUUCGAGUCCGGUACGGAACG [C5G C24U C33U C34U G44A C62G] reads no more than 0.5; that for GUUCCGUUGGCGUAAAGGUAACGCGUCUCCCUCCUAAGGAGAAGACUGCGGGUUCGACUCACGUACGGAACG [U16A G58C C61A], no more than 0.5; that for GUUCCGUUGGCGUAAUGGUAACGCGUCGCCCUCCUACGGAGAAGACUGCGGGUUUGAGUCCCGUACGGAACG [U28G A37C C55U], no more than 0.5.
Consider GUUCCGUUGGCGUAAUGGUAACGCGUCUCCCUCCUCAGGAGAAGCCUACGGCUUCGAGUCCCGUACGAAACG [A36C A45C G48A G52C G68A], for which the yeast fitness is no more than 0.5.
The result for GUUCCGUUGGCGUAAAGGUAACGUGUCUCCCUCCUAAGGAGUAGUCUGCGGGAUCAAGUCCCGUACGGAACG [U16A C24U A42U A45U U53A G56A] reads no more than 0.5; that for GUUCCGUUAGCGUAUUGGUGACGCGUCUCCCUCCUAAGGAGAAGACUGCGGGUUCGAGUCCCGUUCGGAACG [G9A A15U A20G A65U], no more than 0.5; that for GUUCCGUUGGCGUAAUGGUAACGCGUCUCCCUCCUAAGAAGAAGACUGCGGGUUCGAGUCCCGUACGGGGCG [G39A A69G A70G], 0.946.
